The values below come from ChEMBL document CHEMBL3745670, “Synthesis and biological evaluation of novel lipoamino acid derivatives” (Bioorg Med Chem Lett, 2016).

≈ marks a conversion by molar mass, not a printed value. Some results are limits rather than exact numbers.

In assay [1] the test system is Micrococcus luteus. The assay can be described thus: Antibacterial activity against Micrococcus luteus MTCC 2470 after 24 hrs by well diffusion assay. The format is functional. The settings on record: MTCC 2470, 24 h.
Assay [2] deals with Staphylococcus aureus. Put plainly: Antibacterial activity against Staphylococcus aureus MTCC 96 after 24 hrs by well diffusion assay. The format is functional. The settings on record: MTCC 96, 24 h.
For assay [3], the system named is Staphylococcus aureus. Put plainly: Antibacterial activity against Staphylococcus aureus MLS-16 MTCC 2940 after 24 hrs by well diffusion assay. Format: functional. The settings on record: MLS-16 MTCC 2940, 24 h.
The test system of assay [4] is Candida albicans. The assay can be described thus: Antifungal activity against Candida albicans MTCC 3017 after 24 hrs by well diffusion assay. The format is functional. The settings on record: MTCC 3017, 24 h. Put shortly: (§1)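 Well diffusion screen against Candida and related fungal strains. Read-out is MIC in µg/mL, with miconazole as the reference drug.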
Assay [5] has as its system Bacillus subtilis. Put plainly: Antibacterial activity against Bacillus subtilis MTCC 121 after 24 hrs by well diffusion assay. The format is functional. The settings on record: MTCC 121, 24 h.
The subject of another assay is Escherichia coli. Put plainly: Antibacterial activity against Escherichia coli MTCC 739 after 24 hrs by well diffusion assay. The format is functional. The settings on record: MTCC 739, 24 h.
The subject of the next assay is Raoultella planticola. The assay can be described thus: Antibacterial activity against Klebsiella planticola MTCC 530 after 24 hrs by well diffusion assay. The settings on record: MTCC 530, 24 h. Format: functional.
Another assay has as its system Pseudomonas aeruginosa. Put plainly: Antibacterial activity against Pseudomonas aeruginosa MTCC 2453 after 24 hrs by well diffusion assay. Format: functional. The settings on record: MTCC 2453, 24 h.
The nature of assay [6]: Cytotoxicity against human DU145 cells by MTT assay. The following applies: DU-145. Format: functional, cell-based.
For another assay, the system named is MDA-MB-231. The assay can be described thus: Cytotoxicity against human MDA-MB-231 cells by MTT assay. The format is functional, cell-based.
For assay [7], the system named is Micrococcus luteus. The assay can be described thus: Bactericidal activity against Micrococcus luteus MTCC 2470 after 24 hrs. The settings on record: MTCC 2470, 24 h. The format is functional. The method in brief: (§2)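 Minimum bactericidal concentration was determined on four Gram-positive strains, for the compounds active in the preliminary antibacterial screen.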

Assay [8] concerns Bacillus subtilis. Put plainly: Bactericidal activity against Bacillus subtilis MTCC 121 after 24 hrs by well diffusion assay. The format is functional. The following applies: MTCC 121, 24 h. Put shortly: as §2
The subject of assay [9] is Micrococcus luteus. The assay can be described thus: Antibiofilm activity against Micrococcus luteus MTCC 2470 after 24 hrs by crystal violet staining based method. Format: functional, organism-based. The following applies: MTCC 2470, 24 h. The method in brief:
(§3)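 Biofilm inhibition was tested on the four Gram-positive strains, using crystal violet staining.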

Assay [10] has as its system Bacillus subtilis. Put plainly: Antibiofilm activity against Bacillus subtilis MTCC 121 after 24 hrs by well diffusion assay by crystal violet staining based method. The format is functional, organism-based. The following applies: MTCC 121, 24 h. The method in brief:
as §3

Another assay concerns HepG2. The assay can be described thus: Cytotoxicity against human HepG2 cells by MTT assay. The format is functional, cell-based.
Assay [11] is described as follows: Cytotoxicity against human SKOV3 cells by MTT assay. The following applies: SK-OV-3. Format: functional, cell-based.
The test system of assay [12] is Staphylococcus aureus. The assay can be described thus: Bactericidal activity against Staphylococcus aureus MTCC 96 after 24 hrs. Format: functional. The settings on record: MTCC 96, 24 h. Put shortly: as §2
Assay [13] has as its system Staphylococcus aureus. The assay can be described thus: Antibiofilm activity against Staphylococcus aureus MTCC 96 after 24 hrs by crystal violet staining based method. The following applies: MTCC 96, 24 h. Format: functional, organism-based. The method in brief: as §3
For assay [14], the system named is Candida albicans. Put plainly: Antifungal activity against Candida albicans MTCC 183 after 24 hrs by well diffusion assay. Format: functional. The following applies: MTCC 183, 24 h. Put shortly:
as §1

Assay [15] deals with Candida albicans. The assay can be described thus: Antifungal activity against Candida albicans MTCC 227 after 24 hrs by well diffusion assay. The format is functional. The settings on record: MTCC 227, 24 h. Put shortly:
as §1

In assay [16] the test system is Candida albicans. The assay can be described thus: Antifungal activity against Candida albicans MTCC 854 after 24 hrs by well diffusion assay. Format: functional. The following applies: MTCC 854, 24 h. Put shortly:
as §1

Assay [17] relates to Candida albicans. The assay can be described thus: Antifungal activity against Candida albicans MTCC 1637 after 24 hrs by well diffusion assay. Format: functional. The settings on record: MTCC 1637, 24 h. Put shortly: as §1
Assay [18] has as its system Candida albicans. The assay can be described thus: Antifungal activity against Candida albicans MTCC 3018 after 24 hrs by well diffusion assay. The format is functional. The settings on record: MTCC 3018, 24 h. Put shortly:
as §1

Assay [19] deals with Candida albicans. The assay can be described thus: Antifungal activity against Candida albicans MTCC 3958 after 24 hrs by well diffusion assay. The following applies: MTCC 3958, 24 h. The format is functional. Put shortly: as §1
For assay [20], the system named is Candida albicans. Put plainly: Antifungal activity against Candida albicans MTCC 4748 after 24 hrs by well diffusion assay. The format is functional. The following applies: MTCC 4748, 24 h. The method in brief:
as §1

The subject of assay [21] is Candida albicans. The assay can be described thus: Antifungal activity against Candida albicans MTCC 7315 after 24 hrs by well diffusion assay. The settings on record: MTCC 7315, 24 h. Format: functional. Put shortly:
as §1

Assay [22] relates to Candida parapsilosis. The assay can be described thus: Antifungal activity against Candida parapsilosis MTCC 1744 after 24 hrs by well diffusion assay. Format: functional. The following applies: Lodderomyces parapsilosis, MTCC 1744, 24 h. Put shortly: as §1
For a further assay, the system named is [Candida] aaseri. The assay can be described thus: Antifungal activity against Candida aaseri MTCC 1962 after 24 hrs by well diffusion assay. Format: functional. The following applies: Yamadazyma aaseri, MTCC 1962, 24 h. The method in brief:
as §1

The next assay relates to Nakaseomyces glabratus. The assay can be described thus: Antifungal activity against Candida glabrata MTCC 3019 after 24 hrs by well diffusion assay. Format: functional. The settings on record: MTCC 3019, 24 h. Put shortly:
as §1

For a further assay, the system named is Pichia kudriavzevii. The assay can be described thus: Antifungal activity against Pichia kudriavzevii MTCC 3020 after 24 hrs by well diffusion assay. The format is functional. The following applies: MTCC 3020, 24 h. The method in brief: as §1
The test system of the next assay is Pichia sporocuriosa. Put plainly: Antifungal activity against Issatchenkia hanoiensis MTCC 4755 after 24 hrs by well diffusion assay. The format is functional. The settings on record: MTCC 4755, 24 h. The method in brief: as §1
Assay [23] concerns Candida parapsilosis. The assay can be described thus: Inhibition of ergosterol biosynthesis in Candida parapsilosis MTCC 1744 assessed as mean ergosterol content at 2 ug/ml after 20 hrs by spectrophotometric analysis (Rvb=1.62 +/- 0.08 ug/ml). The format is functional.
For assay [24], the system named is Candida parapsilosis. Put plainly: Inhibition of ergosterol biosynthesis in Candida parapsilosis MTCC 1744 assessed as mean ergosterol content at 4 ug/ml after 20 hrs by spectrophotometric analysis (Rvb=1.62 +/- 0.08 ug/ml). The format is functional.
Assay [25] has as its system Candida parapsilosis. The assay can be described thus: Inhibition of ergosterol biosynthesis in Candida parapsilosis MTCC 1744 assessed as mean ergosterol content at 8 ug/ml after 20 hrs by spectrophotometric analysis (Rvb=1.62 +/- 0.08 ug/ml). Format: functional.
The subject of assay [26] is Candida parapsilosis. Put plainly: Inhibition of ergosterol biosynthesis in Candida parapsilosis MTCC 1744 assessed as mean ergosterol content at 16 ug/ml after 20 hrs by spectrophotometric analysis (Rvb=1.62 +/- 0.08 ug/ml). Format: functional.

Regarding `CCCCCCCCC(CCCCCCCCC(=O)OC)SCC(=O)N[C@@H](CC(C)C)C(=O)OC` (stereo not given in full), the minimum inhibitory concentration (MIC) with Micrococcus luteus [1], against Staphylococcus aureus [2], against Staphylococcus aureus [3], with Candida albicans [4], in the assay on Bacillus subtilis [5] and against Escherichia coli was greater than 125 mg/L each time. In addition, the minimum inhibitory concentration (MIC) in the assay on Raoultella planticola and in the assay on Pseudomonas aeruginosa was greater than 125 mg/L in each case. In addition, the half-maximal inhibitory concentration (IC50) in assay [6] turned out to be 215 µM; with MDA-MB-231 it was 152 µM.
In the case of `CCCCCCCCC(CCCCCCCCC(=O)OC)SCC(=O)NCC(=O)OC` (stereo not given), the minimal inhibitory concentration (MIC) is 15.6 mg/L (≈ 33.9 µM) in the assay on Micrococcus luteus [1]; greater than 125 mg/L against Staphylococcus aureus [2]; greater than 125 mg/L against Staphylococcus aureus [3]; 31.2 mg/L (≈ 67.9 µM) in the assay on Candida albicans [4]; 7.8 mg/L (≈ 17 µM) against Bacillus subtilis [5]; greater than 125 mg/L in the assay with Escherichia coli. Also, the MIC against Raoultella planticola and in the assay with Pseudomonas aeruginosa was greater than 125 mg/L throughout. Besides, the MBC in the assay on Micrococcus luteus [7] was 31.2 mg/L (≈ 67.9 µM); in the assay on Bacillus subtilis [8], 3.9 mg/L (≈ 8.48 µM). The 50% inhibitory concentration (IC50) with Micrococcus luteus [9] stood at 8.2 µM; with Bacillus subtilis [10] it was 4.4 µM; in [6] it was 30.8 µM; in the assay on HepG2, 29.6 µM; in assay [11] it was 25.2 µM; in the assay with MDA-MB-231 it was 31.4 µM.
Regarding `CCCCCCCCC(CCCCCCCCC(=O)OC)SCC(=O)N[C@H](C(=O)OC)[C@@H](C)CC` (stereo not given in full), the MIC in the assay on Micrococcus luteus [1] was 31.2 mg/L (≈ 60.5 µM); against Staphylococcus aureus [2], 31.2 mg/L (≈ 60.5 µM); against Staphylococcus aureus [3] it was greater than 125 mg/L; in the assay on Candida albicans [4], greater than 125 mg/L; against Bacillus subtilis [5], greater than 125 mg/L; in the assay on Escherichia coli, greater than 125 mg/L. Besides, the MIC in the assay with Raoultella planticola and with Pseudomonas aeruginosa was greater than 125 mg/L in each case. The MBC in the assay with Micrococcus luteus [7] and with Staphylococcus aureus [12] was 31.2 mg/L (≈ 60.5 µM) in each case. In addition, the half-inhibitory concentration (IC50) was 16.8 µM with Micrococcus luteus [9]; 21.5 µM in the assay with Staphylococcus aureus [13]; 19 µM in [6]; 15.3 µM with HepG2; 16.4 µM in assay [11]; 22.4 µM in the assay on MDA-MB-231.
With `Clc1ccc(COC(Cn2ccnc2)c2ccc(Cl)cc2Cl)c(Cl)c1` (stereo not given) [MICONAZOLE], the MIC in the assay with Micrococcus luteus [1] was greater than 125 mg/L; in the assay with Staphylococcus aureus [2], greater than 125 mg/L; in the assay on Staphylococcus aureus [3] it was greater than 125 mg/L; in the assay on Candida albicans [4] it was 7.8 mg/L (≈ 18.7 µM); against Bacillus subtilis [5], greater than 125 mg/L; against Escherichia coli, greater than 125 mg/L. Besides, the minimum inhibitory concentration (MIC) in the assay on Raoultella planticola is greater than 125 mg/L; in the assay with Pseudomonas aeruginosa it was greater than 125 mg/L; in the assay with Candida albicans [14], 7.8 mg/L (≈ 18.7 µM); with Candida albicans [15] it was 7.8 mg/L (≈ 18.7 µM); against Candida albicans [16], 7.8 mg/L (≈ 18.7 µM); with Candida albicans [17], 7.8 mg/L (≈ 18.7 µM). The MIC (against Candida albicans [18]; against Candida albicans [19]; against Candida albicans [20]; against Candida albicans [21]; in the assay with Candida parapsilosis [22]; in assay [Candida] aaseri) was 7.8 mg/L (≈ 18.7 µM) each time. The MIC against Nakaseomyces glabratus, against Pichia kudriavzevii and against Pichia sporocuriosa was 7.8 mg/L (≈ 18.7 µM) throughout. For the same molecule, the MFC against Candida albicans [14] worked out at 7.8 mg/L (≈ 18.7 µM); against Candida albicans [15], 15.6 mg/L (≈ 37.5 µM); with Candida albicans [16], 7.8 mg/L (≈ 18.7 µM); against Candida albicans [17], 15.6 mg/L (≈ 37.5 µM); in the assay on Candida albicans [18], 7.8 mg/L (≈ 18.7 µM); against Candida albicans [19], 7.8 mg/L (≈ 18.7 µM). Also, the minimum fungicidal concentration (MFC) in the assay with Candida albicans [20] came to 7.8 mg/L (≈ 18.7 µM); against Candida albicans [21], 15.6 mg/L (≈ 37.5 µM); against Candida parapsilosis [22] it was 7.8 mg/L (≈ 18.7 µM); in [Candida] aaseri it was 15.6 mg/L (≈ 37.5 µM); with Nakaseomyces glabratus it was 7.8 mg/L (≈ 18.7 µM); against Pichia kudriavzevii it was 7.8 mg/L (≈ 18.7 µM). The molecule also showed a minimal fungicidal concentration (MFC) against Pichia sporocuriosa of 7.8 mg/L (≈ 18.7 µM). For the same molecule, the Activity in the assay on Candida parapsilosis [23] came out at 1.28 µg/mL; in the assay on Candida parapsilosis [24] it was 0.54 µg/mL; in the assay on Candida parapsilosis [25], 0.24 µg/mL; in the assay on Candida parapsilosis [26], 0.09 µg/mL.
